The record followed here is ChEMBL document CHEMBL4190292, “Electrophilic Triterpenoid Enones: A Comparative Thiol-Trapping and Bioactivity Study” (J Nat Prod, 2017).

Each structure is given as a SMILES string.

Common to all, as to assay type: cell-based
Data set [1] is described as follows: Inhibition of TNF-alpha stimulated NF-kappaB (unknown origin) expressed in mouse NIH/3T3 cells after 6 hrs by luciferase reporter gene assay. To be noted: NIH3T3, 6 h. The gist of the method:
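NIH-3T3-KBF-Luc mouse fibroblasts given TNFα (20 ng/mL) with or without compounds for 6 h. Cells washed, lysed in Tris-phosphate pH 7.8 buffer, and luciferase read on the supernatant. Inhibition expressed as percent of TNFα-induced NF-κB activity (100%). Mean of at least five independent experiments.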
In general terms: In a reporter assay the amount or activity of a reporter protein is the signal.

Data set [2] addresses T1, Nuclear factor erythroid 2-related factor 2 (Homo sapiens) (UniProt Q16236).
T1 sequence (whole entry): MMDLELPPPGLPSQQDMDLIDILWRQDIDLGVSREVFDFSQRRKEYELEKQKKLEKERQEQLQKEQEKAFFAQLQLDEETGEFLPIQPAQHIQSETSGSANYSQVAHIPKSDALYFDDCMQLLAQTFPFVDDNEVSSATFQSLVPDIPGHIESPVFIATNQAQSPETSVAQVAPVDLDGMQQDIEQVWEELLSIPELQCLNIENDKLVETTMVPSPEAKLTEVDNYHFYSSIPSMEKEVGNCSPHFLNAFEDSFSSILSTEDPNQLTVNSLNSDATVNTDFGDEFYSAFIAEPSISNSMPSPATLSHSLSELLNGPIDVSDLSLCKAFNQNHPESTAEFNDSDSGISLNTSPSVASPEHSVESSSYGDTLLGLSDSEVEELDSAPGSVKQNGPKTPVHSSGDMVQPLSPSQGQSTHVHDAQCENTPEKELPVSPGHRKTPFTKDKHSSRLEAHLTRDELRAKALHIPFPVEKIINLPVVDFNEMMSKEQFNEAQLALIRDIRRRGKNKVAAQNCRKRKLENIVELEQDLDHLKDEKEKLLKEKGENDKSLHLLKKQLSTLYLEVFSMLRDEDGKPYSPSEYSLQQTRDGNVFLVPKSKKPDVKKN
Put plainly: Activation of Nrf2 (unknown origin) expressed in human HaCaT-ARE-luc cells after 6 hrs by luciferase reporter gene assay relative to control tertbutylhydroquinone.

For data set [3], the target named is Signal transducer and activator of transcription 3 (Homo sapiens, UniProt P40763). Briefly: Inhibition of IFN-gamma stimulated STAT3 (unknown origin) expressed in human HeLa cells after 6 hrs by luciferase reporter gene assay. Summed up:
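HeLa-STAT3-Luc cells stimulated with γIFN (20 IU/mL) with or without compounds for 6 h. PBS-washed cells lysed 15 min at room temperature and luciferase RLU measured. Values expressed as percent inhibition of IFN-γ-induced activity (taken as 100%). Mean of at least five independent experiments.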

Data set [4] has as its target T2, Nuclear factor erythroid 2-related factor 2 (Homo sapiens, UniProt Q16236).
T2 sequence (Q16236 whole entry): T1 sequence (whole entry)
Put plainly: Activation of Nrf2 (unknown origin) expressed in human HaCaT-ARE-luc cells after 6 hrs by luciferase reporter gene assay. The gist of the method: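 HaCaT-ARE-Luc keratinocytes in DMEM with 10% FBS, 37 °C, 5% CO2, exposed to compounds for 6 h. Cells then washed with PBS and lysed (Tris-phosphate pH 7.8, MgCl2, DTT, Triton X-100, glycerol, 15 min RT). Luciferase RLU read on the supernatant and EC50 derived. Mean of at least five independent experiments.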

The subject of the next data set is HeLa. Put plainly: Cytotoxicity against human HeLa cells harboring pSTAT3-Luc assessed as reduction in cell viability at >5 to 10 uM.
A further data set concerns HaCaT. Briefly: Cytotoxicity against human HaCaT cells harboring pARE-Luc assessed as reduction in cell viability at >5 to 10 uM.

Signal transducer and activator of transcription 3, sequence (P40763 whole entry): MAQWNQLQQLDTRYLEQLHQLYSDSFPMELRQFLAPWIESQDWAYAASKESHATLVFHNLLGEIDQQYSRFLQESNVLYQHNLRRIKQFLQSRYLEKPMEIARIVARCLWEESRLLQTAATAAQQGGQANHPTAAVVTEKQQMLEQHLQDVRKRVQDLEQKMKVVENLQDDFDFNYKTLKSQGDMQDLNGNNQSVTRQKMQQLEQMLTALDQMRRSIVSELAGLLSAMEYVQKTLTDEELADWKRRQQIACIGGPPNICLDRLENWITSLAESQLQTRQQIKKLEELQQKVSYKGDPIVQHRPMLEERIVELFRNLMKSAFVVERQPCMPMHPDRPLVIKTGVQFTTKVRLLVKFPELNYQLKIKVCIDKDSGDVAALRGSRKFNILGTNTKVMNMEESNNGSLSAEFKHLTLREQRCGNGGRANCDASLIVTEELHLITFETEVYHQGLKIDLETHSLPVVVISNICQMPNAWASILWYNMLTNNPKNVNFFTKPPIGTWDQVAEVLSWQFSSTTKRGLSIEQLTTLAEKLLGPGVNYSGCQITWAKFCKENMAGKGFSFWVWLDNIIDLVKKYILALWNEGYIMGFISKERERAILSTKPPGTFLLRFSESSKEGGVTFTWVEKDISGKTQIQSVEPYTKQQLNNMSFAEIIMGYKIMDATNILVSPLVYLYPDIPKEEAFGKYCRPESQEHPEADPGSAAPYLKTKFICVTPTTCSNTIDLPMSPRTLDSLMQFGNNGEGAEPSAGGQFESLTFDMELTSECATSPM

For orientation: IC50 means the concentration that gives 50% inhibition. Low values mean greater potency in that assay, high ones weaker potency in that assay. Turning to `COC(=O)[C@]12CCC(C)(C)C[C@H]1C1=CC[C@@H]3[C@@]4(C)CC(C#N)=C(O)C(C)(C)[C@@H]4CC[C@@]3(C)[C@]1(C)CC2`, the IC50 in data set [1] is > 25 µM.
As for `COC(=O)[C@]12CCC(C)(C)C[C@H]1C1=CC[C@@H]3[C@@]4(C)C=C(C#N)C(=O)C(C)(C)[C@@H]4CC[C@@]3(C)[C@]1(C)CC2`, in data set [1], half-maximal inhibition (IC50) required 15.3 µM. The Ratio in data set [2] amounted to 1.69.
With `COC(=O)[C@]12CCC(C)(C)C[C@H]1C1=CC[C@@H]3[C@@]4(C)CCC(=O)C(C)(C)[C@@H]4CC[C@@]3(C)[C@]1(C)CC2`, in data set [1], the IC50 was > 25 µM.
`COC(=O)[C@]12CCC(C)(C)C[C@H]1C1=CC[C@@H]3[C@@]4(C)CC(C=O)=C(O)C(C)(C)[C@@H]4CC[C@@]3(C)[C@]1(C)CC2`: the IC50 in data set [1] was > 25 µM.
The same measure, in the same setting: the result for `COC(=O)[C@]12CCC(C)(C)C[C@H]1C1=CC[C@@H]3[C@@]4(C)Cc5cnoc5C(C)(C)[C@@H]4CC[C@@]3(C)[C@]1(C)CC2` reads > 25 µM; that for `COC(=O)[C@]12CCC(C)(C)C[C@H]1C1=CC[C@@H]3[C@@]4(C)C=C(OC(C)=O)C(=O)C(C)(C)[C@@H]4CC[C@@]3(C)[C@]1(C)CC2`, > 25 µM.
On the same count and under the same terms, to `COC(=O)[C@]12CCC(C)(C)C[C@H]1C1=CC[C@@H]3[C@@]4(C)C=C(I)C(=O)C(C)(C)[C@@H]4CC[C@@]3(C)[C@]1(C)CC2` belongs > 25 µM.
Turning to `COC(=O)[C@]12CCC(C)(C)C[C@H]1C1=CC[C@@H]3[C@@]4(C)C=C(c5ccc(C#N)cc5)C(=O)C(C)(C)[C@@H]4CC[C@@]3(C)[C@]1(C)CC2`, in data set [1], the IC50 is > 25 µM.
Take `COC(=O)[C@]12CCC(C)(C)C[C@H]1C1=CC[C@@H]3[C@@]4(C)C=CC(=O)C(C)(C)[C@@H]4CC[C@@]3(C)[C@]1(C)CC2`: the IC50 in data set [1] is > 25 µM.
As for `COC(=O)[C@]12CCC(C)(C)C[C@H]1C1=CC[C@@H]3[C@@]4(C)C=C(c5ccc(OC)cc5)C(=O)C(C)(C)[C@@H]4CC[C@@]3(C)[C@]1(C)CC2`, in data set [1], the IC50 was > 25 µM.
Same read-out and setting: the result for `COC(=O)[C@]12CCC(C)(C)C[C@H]1C1=CC[C@@H]3[C@@]4(C)C=C(C#Cc5ccccc5)C(=O)C(C)(C)[C@@H]4CC[C@@]3(C)[C@]1(C)CC2` reads > 25 µM.
Still for that read-out and setting: to `COC(=O)[C@]12CCC(C)(C)C[C@H]1C1=CC[C@@H]3[C@@]4(C)C=C(Br)C(=O)C(C)(C)[C@@H]4CC[C@@]3(C)[C@]1(C)CC2` belongs > 25 µM.
On to `COC(=O)[C@]12CCC(C)(C)C[C@H]1[C@H]1C(=O)C=C3[C@@]4(C)C=C(C#N)C(=O)C(C)(C)[C@@H]4CC[C@@]3(C)[C@]1(C)CC2` [BARDOXOLONE METHYL], for which the IC50 in data set [1] fell in the range of 1.2 to 2.38 µM. Further, the Ratio in data set [2] was found to be 40.9.
On to `COC(=O)[C@]12CCC(C)(C)C[C@H]1C1=CC[C@@H]3[C@@]4(C)C=C(c5ccccc5)C(=O)C(C)(C)[C@@H]4CC[C@@]3(C)[C@]1(C)CC2`, for which the IC50 in data set [1] was > 25 µM.
As to `COC(=O)C1=C[C@]2(C)[C@H]3CC=C4[C@@H]5CC(C)(C)CC[C@]5(C(=O)OC)CC[C@@]4(C)[C@]3(C)CC[C@H]2C(C)(C)C1=O`, in data set [1], the IC50 was > 25 µM.
Turning to `CCOC(=O)/C=C/C1=C[C@]2(C)[C@H]3CC=C4[C@@H]5CC(C)(C)CC[C@]5(C(=O)OC)CC[C@@]4(C)[C@]3(C)CC[C@H]2C(C)(C)C1=O`, the IC50 in data set [1] was > 25 µM.
Turning to `COC(=O)[C@]12CCC(C)(C)C[C@H]1C1=CC[C@@H]3[C@@]4(C)C=C(C(=O)O)C(=O)C(C)(C)[C@@H]4CC[C@@]3(C)[C@]1(C)CC2`, the IC50 in data set [1] is > 25 µM. In addition, the Ratio in data set [2] came to 0.41.
As for `COC(=O)[C@]12CCC(C)(C)C[C@H]1C1=CC[C@@H]3[C@@]4(C)C=C(C=O)C(=O)C(C)(C)[C@@H]4CC[C@@]3(C)[C@]1(C)CC2`, the IC50 in data set [1] is 7.69 µM; in data set [3] it was “Nd(Toxic)”. In addition, the EC50 result in data set [4] was “Nd(Toxic)”. Further, the Activity entry with HeLa and in the data set on HaCaT was “Toxic” in each case.
Turning to `CC1(C)CC[C@]2(C(=O)O)CC[C@]3(C)C(=CC[C@@H]4[C@@]5(C)CC[C@H](O)C(C)(C)[C@@H]5CC[C@]43C)[C@@H]2C1` [OLEANOLIC_ACID], in data set [1], the IC50 was > 50 µM.
